The target of data set [1] is T1, PHD1 (Homo sapiens, UniProt Q96KS0). As to the kind of experiment: Biochemical HIF-PH enzyme assay. The note with it: for LipE (lipophilic binding efficiency): LipE=pIC50−logD 7.5; for BEI (binding efficiency index): from pIC50 and molecular weight; for dependence of potency (IC50) on Fe^2+ concentration: Fe^2+ varied in reaction buffer (3 μM and 30 μM, Figure 3). The gist of the method: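 Human HIF-PH hydroxylates Pro564 of a HIF peptide (aa 556–574). The hydroxylated peptide binds europium-labelled recombinant VBC complex, and inhibition is read as lower fluorescence. Iron dependence was tested at 3 and 30 μM Fe²⁺. LipE = pIC50 − logD7.5; BEI derived from pIC50 and corrected molecular weight.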
T1 sequence (Q96KS0 whole entry, the tested form may be a part): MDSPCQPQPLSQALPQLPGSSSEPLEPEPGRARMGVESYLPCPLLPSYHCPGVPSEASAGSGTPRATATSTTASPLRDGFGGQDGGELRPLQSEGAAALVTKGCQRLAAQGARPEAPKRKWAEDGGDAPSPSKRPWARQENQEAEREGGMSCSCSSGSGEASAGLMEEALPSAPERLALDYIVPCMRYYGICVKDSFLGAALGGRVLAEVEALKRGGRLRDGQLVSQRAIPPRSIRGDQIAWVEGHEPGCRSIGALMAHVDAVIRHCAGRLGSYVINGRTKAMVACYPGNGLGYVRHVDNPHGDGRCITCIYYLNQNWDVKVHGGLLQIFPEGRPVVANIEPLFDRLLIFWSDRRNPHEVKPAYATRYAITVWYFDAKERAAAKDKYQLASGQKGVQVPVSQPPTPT

The subject of data set [2] is endogenous HIF in recombinant A549 lung carcinoma cell. As to the kind of experiment: HIF-reporter cell assay. The format is cell-based.
The conditions of data set [3]: sodium salt; cited from earlier work.
The conditions of data set [4]: cited from earlier work.
Data set [5] has as its system plasma EPO. As to the kind of experiment: EPO mRNA / plasma EPO in mice. The format is in vivo. The note with it: for plasma EPO concentration: 4 h after p.o. dosing of 100 mg kg^−1, baseline ≈120 pg mL^−1.
For data set [6], the system named is plasma EPO. As to the kind of experiment: Plasma EPO in rats after oral dosing. In kind it is in vivo. The note with it: 4 h (Figure 7), BAY-908 50 mg kg^−1.
A short description of data set [7]: logD 7.5 by HPLC retention time correlation. The format is physicochemical. The note with it: pH 7.5. Put shortly:
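logD at pH 7.5 was estimated by correlating HPLC retention times with those of reference compounds of known logD7.5.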

The nature of data set [8]: Aqueous solubility. The format is physicochemical. The note with it: water.
For data set [9], the system named is major CYP isoforms. The data set can be described thus: CYP profile. The format is in vitro ADME.
Data set [10] in a line: Pharmacokinetic studies in rats. The format is in vivo. The note with it: rat; for clearance: blood, iv, 2 mg/kg; for bioavailability as Tylose suspension / Relative bioavailability (Tylose suspension): p.o.; for bioavailability as Tylose suspension: 0.5 % Tylose in water; for Relative bioavailability (Tylose suspension): 0.5 % Tylose in water vs solution.
The nature of data set [11]: Early safety profile.
The nature of data set [12]: pKa determination by spectrophotometry. In kind it is physicochemical. The note with it: aqueous solution.
Data set [13] concerns broad range of targets including 2‐OG‐dependent dioxygenases, metalloenzymes, nuclear hormone receptors and cell surface receptors. As to the kind of experiment: Lead profiling selectivity panel.
Data set [14] concerns the target T1, PHD1. The note with it: cited from earlier work.
In data set [15] the test system is PHD3. The note with it: salt-free compound; cited from earlier work.
For data set [16] the following is noted: metabolite of molidustat; cited from earlier work.
Data set [17] deals with HIF‐1α in HeLa cells. The data set can be described thus: Induction of HIF-1α in HeLa cell cultures. The format is cell-based. The note with it: human HeLa cell cultures.
Data set [18] has as its system EPO in HuH cells. The data set can be described thus: EPO induction in hepatoma HuH cells. In kind it is cell-based, human.
The test system of data set [19] is hematocrit and reticulocytes. As to the kind of experiment: Hematocrit and reticulocytes in mice. In kind it is in vivo.
A short description of data set [20]: Elimination of iron via urine in rats. The note with it: oral administration. The format is in vivo.
Where [21] appears, read: Homo sapiens, A549, read-out: EC50 HIF-reporter cell assay.

Converted amounts (≈) assume the structure as drawn. Like-named read-outs stand apart in the source and are kept apart here.

In the case of `COc1c(-c2cccnc2)cnn1-c1ccccn1` [Compound 8], in data set [1], the IC50 (usually the midpoint of a concentration-inhibition curve) is over 50000 nM.

For the compound `CCOC(=O)c1ccc(-n2[nH]cc(-c3cccnc3)c2=O)nc1` [Compound 25], half-maximal inhibition in data set [1] (IC50) was put at 650 nM. For the same compound, the EC50 (usually the concentration needed to bring the measured effect to its halfway point) in data set [2] (setting [21]) was determined as 5.3 µM.

In data set [1], `Cc1ccc(-c2c[nH]n(-c3ccccn3)c2=O)cn1` [Compound 31] returned an IC50 of 3200 nM.

`O=c1c(-c2cccnc2)c[nH]n1-c1cc(COCc2ccccc2)ccn1` [Compound 18] came in with an IC50 in data set [1] of 2900 nM.

As for `CC(=O)N(O)CCCCCNC(=O)CCC(=O)N(O)CCCCCNC(=O)CCC(=O)N(O)CCCCCN` [deferoxamine, reference compound], the EC50 in [2] (setting [21]) is about 25 µM.

In data set [1], `Cn1cc(-c2cccnc2)c(=O)n1-c1ccccn1` [Compound 9] yielded an IC50 of over 50000 nM.

Take `O=c1c(-c2cccnc2)n[nH]n1-c1ccccn1` [Compound 4]: the IC50 in [1] came to 24000 nM.

`[Na+].[O-]c1c(-n2ccnn2)cnn1-c1cc(N2CCOCC2)ncn1` [Compound 84, Sodium 1‐[6‐(morpholin‐4‐yl)pyrimidin‐4‐yl]‐4‐(1 H ‐1,2,3‐triazol‐1‐yl)‐1H‐pyrazol‐5‐olate]: the solubility in water in [3] is 28 g/L. Moreover, the water content in data set [4] (20–35 °C, normal pressure) is under 0.5 % w/w. The “change of water content” value in data set [4] (relative humidity of up to 90 %) is given as under 0.5 % w/w.

In the case of `Oc1c(-n2ccnc2)cnn1-c1cc(N2CCCCC2)ncn1` [Compound 44, 4‐(1H‐Imidazol‐1‐yl)‐1‐[6‐(piperidin‐1‐yl)pyrimidin‐4‐yl]‐1H‐pyrazol‐5‐ol], in data set [1], the IC50 is 500 nM, the “LipE (lipophilic binding efficiency)” value amounted to 5.3 and the “BEI (binding efficiency index)” value is 20.2. The EC50 in [2] (setting [21]) was determined as 4.9 µM. Besides, the “plasma EPO concentration” value in data set [5] is listed as “≈ 3000 pg mL^−1”. Further, in data set [6], the “plasma EPO concentration in rats” value was “improved”. In addition, the chromatographic logD – broadly, lipophilicity estimated from chromatographic retention – in [7] came out at 1. The amount in solution in data set [8] (solubility) came to 520 µg/mL (≈ 1670 µM). The “CYP profile / CYP inhibition” value in data set [9] is “not optimal”. For the same compound, in data set [10], the clearance – broadly, the rate of elimination divided by the concentration – is 21.7 mL/min/kg; the “bioavailability as Tylose suspension” value is “remained unchanged”; the “Relative bioavailability (Tylose suspension)” value (“Relative bioavailability” for short) is 97%. In data set [11], the early safety profile result is given as “not optimal”.

In data set [1], `O=c1c(-c2cccnc2)c[nH]n1-c1cc(N2CCOCC2)ncn1` [Compound 23] displayed an IC50 of 180 nM.

In turn, `O=c1c(-n2cnc(C(F)(F)F)c2)c[nH]n1-c1ccccn1` [Compound 38] displayed an IC50 in [1] of 150 nM.

In data set [1], `N#Cc1cncc(-c2cnn(-c3ccccn3)c2O)c1` [Compound 35] showed an IC50 of 1000 nM.

`Cc1nn(-c2ccccn2)c(O)c1-c1cccnc1` [Compound 3] came in with an IC50 in data set [1] of 3500 nM.

With `O=c1c(-c2cnccn2)c[nH]n1-c1ccccn1` [Compound 36], the IC50 in [1] came to 28000 nM.

`Cc1cccc(-n2[nH]cc(-c3cccnc3)c2=O)n1` [Compound 13]: in [1], the midpoint of inhibition, the IC50, lay at 8900 nM.

With `Cc1ccc(-n2[nH]cc(-c3cccnc3)c2=O)nc1` [Compound 12], half-maximal inhibition in data set [1] (IC50) was put at 1700 nM.

For `Cc1ccnc(-n2[nH]cc(-c3cccnc3)c2=O)c1` [Compound 11], in [1], it took 340 nM to reach half-maximal inhibition (IC50).

Compound `Cc1cn(-c2c[nH]n(-c3ccccn3)c2=O)nn1` [Compound 42] displayed an IC50 in data set [1] of 330 nM.

`S=c1c(-c2cccnc2)c[nH]n1-c1ccccn1` [Compound 5]: half-maximal inhibition in [1] (IC50) required 7500 nM.

`Oc1c(-n2ccnn2)cnn1-c1cc(N2CCOCC2)ncn1` [Compound 45, 1‐[6‐(Morpholin‐4‐yl)pyrimidin‐4‐yl]‐4‐(1H‐1,2,3‐triazol‐1‐yl)‐1H‐pyrazol‐5‐ol]: in data set [1], the “dependence of potency (IC50) on Fe^2+ concentration” value is reported as “independent”, the “LipE (lipophilic binding efficiency)” value is recorded as 6.1 and the “BEI (binding efficiency index)” value is 20.1. Also, the EC50 in data set [2] (setting [21]) came out at 8.4 µM. In data set [5], the “plasma EPO concentration” value was “≈ 4000 pg mL^−1”. Further, in data set [6], the “plasma EPO concentration in rats” value is on record as “Very high EPO induction”. For the same compound, the pK a in data set [12] is recorded as 4.4. Besides, in data set [7], the chromatographic logD is 0.27. In addition, in data set [8], the concentration in solution (solubility) came to 140 µg/mL (≈ 445 µM). Besides, in data set [9], the “CYP profile / CYP inhibition” value was “favorable”. In addition, in data set [13], the “selectivity profile in lead profiling panel” value was “favorable”. Further, in [10], the clearance is 18.3 mL/min/kg, the “bioavailability as Tylose suspension” value is “remained unchanged” and the “Relative bioavailability” value worked out at 102%. For the same compound, in data set [14] (Fe^2+ in the reaction buffer varied by a factor of 30), the “change in potency on variation of Fe^2+ concentration” value is listed as at most 2 fold. For the same compound, in [14] (biochemical assay, PHD1, HCl salt, ref 30 (WO2008067871 A1, example 72)), the IC50 is 490 nM. For the same compound, the IC50 in [15] is 450 nM. Further, in data set [4] (20–35 °C, normal pressure, >20 % relative humidity), the water uptake entry is “up to 6 % w/w”.

Compound `N#Cc1ccc(-c2c[nH]n(-c3ccccn3)c2=O)cn1` [Compound 34] returned an IC50 in data set [1] of 100 nM.

With `Oc1c(-c2cccnc2)ncnc1-c1ccccn1` [Compound 10], in data set [1], the IC50 was over 50000 nM.

In the case of `O=C(O)[C@H]1O[C@@H](n2cc(-n3ccnn3)c(=O)n2-c2cc(N3CCOCC3)ncn2)[C@H](O)[C@@H](O)[C@@H]1O` [Compound 85, 1‐(Beta‐D‐glucopyranuronosyl)‐2‐[6‐(morpholin‐4‐yl)pyrimidin‐4‐yl]‐4‐(1H‐1,2,3‐triazol‐1‐yl)‐1,2‐dihydro‐3H‐pyrazol‐3‐one], the “CYP profile / CYP inhibition” value in data set [9] was “no relevant CYP inhibition”. Also, the excreted via urine in [16] is listed as 85 % of dose.

In data set [1], `O=c1c(-n2ccnn2)c[nH]n1-c1ccccn1` [Compound 41] registered an IC50 of 790 nM. For the same compound, in [2] (setting [21]), the EC50 is over 20 µM.

`COc1ccc(-c2c[nH]n(-c3ccccn3)c2=O)cn1` [Compound 33] showed an IC50 in [1] of 190 nM.

Turning to `Oc1c(-c2cccnc2)cnn1-c1ccccn1` [Compound 1, 1‐(Pyridin‐2‐yl)‐4‐(pyridin‐3‐yl)‐1H‐pyrazol‐5‐ol], in data set [1], the midpoint of inhibition, the IC50, lay at 430 nM; the “dependence of potency (IC50) on Fe^2+ concentration” value is recorded as “only minor changes”; the “LipE (lipophilic binding efficiency)” value came to 5.8; the “BEI (binding efficiency index)” value was 26.7. In data set [2] (setting [21]), the EC50 came to 4.9 µM. Moreover, in [17], the “concentration at which HIF‐1α was detected” value is over 0.25 µM. In data set [18] (Homo sapiens, read-out: EC50 EPO mRNA induction), the EC50 is 1900 nM. Also, in data set [18] (human hepatoma HuH cells), the “increase in EPO concentration in the supernatant compared with baseline” value was “threefold”. Also, the “plasma EPO concentration” value in data set [5] is recorded as “≈ 900 pg mL^−1”. Besides, the “EPO mRNA and plasma EPO levels / EPO induction” value in data set [5] (after i.p. and p.o. administration) was “increased”. The “plasma EPO concentration in rats” value in data set [6] was “increased”. In addition, the hematocrit and reticulocytes entry in data set [19] was “increase”. In addition, in [20], the “elimination of iron via urine” value was “did not result in any increased elimination of iron via urine”. The same compound came in with a chromatographic logD in data set [7] of 0.6. Besides, in data set [8], the solubility – broadly, the concentration that dissolves in the medium under given conditions – is under 1 µg/mL. In addition, in data set [9], the “CYP profile / CYP inhibition” value is “clean”. The “selectivity profile in lead profiling panel” value in data set [13] is reported as “favorable”. Further, in [10], the clearance is 48.3 mL/min/kg and the “Relative bioavailability” value is given as 26%.

`Nc1c(-c2cccnc2)cnn1-c1ccccn1` [Compound 6] had an IC50 in [1] of over 50000 nM.

`O=c1c(-c2cccnc2)c[nH]n1-c1ccc(COCc2ccccc2)cn1` [Compound 27]: in [1], the IC50 is 1100 nM.

Turning to `[Cl][Co][Cl]` [cobalt chloride, reference compound], the EC50 in data set [2] (read-out: EC50 HIF-reporter cell assay, A549 HIFRE2 luciferase reporter) is about 50 µM.

Consider `O=c1c(-c2cccnc2)c[nH]n1-c1cc(N2CCCCC2)ncn1` [Compound 22], for which the midpoint of inhibition in data set [1], the IC50, lay at 1500 nM.

Compound `O=c1c(-c2cccnc2)c[nH]n1-c1cc(CO)ccn1` [Compound 17] showed an IC50 in data set [1] of 1500 nM.

In turn, `Cc1cncc(-c2cnn(-c3ccccn3)c2O)c1` [Compound 30] gave an IC50 in data set [1] of 1700 nM.

On to `COc1cc(-n2[nH]cc(-c3cccnc3)c2=O)ncn1` [Compound 20], for which it took 880 nM to reach half-maximal inhibition in data set [1] (IC50).

The record behind these values is publication PMC6001664 (Chemmedchem, 2018).
